# Screening results (PubChem BioAssay)
# Only some compounds are listed: those with a hit (about 1.6% of all), similar ones and a draw of the others.
# ABCB1 block = blocks JC-1 efflux by human ABCB1 transporter. P08183. CCRF-Adr cells, flow cytometry. inhibition, % at 6.6 µM. 0.067% of 190,000 active. AID 1326; in the data active = inhibition above about 40%;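 note: 0% = vehicle and 100% = reference inhibitor; higher value means more JC-1 retained so stronger ABCB1 efflux block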
# HMGR II inh = blocks class II HMG-CoA reductase of Enterococcus faecalis; purified E. faecalis HMGR, NADPH absorbance 340 nm kinetic; inhibition, % at 10 µM; 0.41% of 190,000 active; AID 1066;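 active = inhibition above a set limit, the median over all tested compounds plus 3 SD, cut at about 9.5% in these data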;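 note: enzyme runs in reverse so mevalonate oxidation gives rising NADPH absorbance; 0% = complete reaction with DMSO and 100% = background rate lacking mevalonate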
# Diaph inh CS = inhibits diaphorase or chemically oxidizes, flagging diaphorase assay artifacts. diaphorase resazurin-to-resorufin fluorescence, NADH, 16 min; bacterial (C. kluyveri) enzyme, not human. inhibition, % at 20 µM. 0.69% of 190,000 active. AID 1217;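 active = primary screen inhibition at 20 µM above a set limit, cut at about 50% in these data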;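 note: plate controls were DMSO with full reaction for no effect and wells lacking NADH for full effect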
#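 Assay system: diaphorase enzyme from Clostridium kluyveri; Input: enzyme working solution with 0.14 U/mL diaphorase; Timing: 16 min at room temperature; Technique: resorufin fluorescence, excitation 544 nm, emission 590 nm; Benchmarks: positive control minus NADH, DMSO neutral control.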
# ABCG2 block = inhibitors of human ABCG2 transporter, ABCB1 counter-screen; AID 1325; inhibition, % at 6.6 µM; 0.1% of 190,000 active; IgMXP3 cells, JC-1 efflux, flow cytometry;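 active = inhibition above 80%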;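 note: 0% = DMSO and 100% = nicardipine control wells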
#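 material = IgMXP3 (ABCG2) plus far-red-tagged CCRF-Adr (ABCB1) cells | amount = 3 million cells/mL, equal mix of both lines | also added = JC-1 transporter substrate | dosing = one concentration, 6.6 µM final | schedule = 10 min at 25 °C | measured by = flow cytometric JC-1 green MFI at 530 nm | read-out basis = percent efflux inhibition, scaled nicardipine 100% to DMSO 0%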
# p47phox inh = p47phox (human) inhibition | p47phox/p22phox peptide binding, fluorescence polarization, 2 h | 0.53% of 220,000 active | AID 1274 | inhibition, % at 24.7 µM;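 active = inhibition above about 30%, limit read from the data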;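 note: 0% = p47phox with labelled peptide and 100% = labelled peptide alone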
# Diaphorase act = counter-screen for diaphorase-based assays: diaphorase activators and chemical reducers; Diaphorase/resazurin coupled assay, resorufin fluorescence, 16 min; hits give high values; 1 = vehicle wells, 0 = NADH-free wells; activation factor at 20 µM; 0.005% of 190,000 active; AID 1229;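 active = diaphorase activity raised at least twofold by the compound at 20 µM; inactive = activation factor below 2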
#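 Assay system: Purified diaphorase enzyme from Clostridium kluyveri | Amount: Enzyme 0.07 U/mL final | Dosing: Compound 20 µM once, DMSO 1% | Timing: 16 min reaction at room temperature | Detection: Fluorescence, excitation 544 nm and emission 590 nm | Evaluation: Higher resorufin formation from activation or reduction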
# * hit, by the source's call; . = no result given.
SMILES,ABCB1 block,HMGR II inh,Diaph inh CS,ABCG2 block,p47phox inh,Diaphorase act
[O-][n+]1onc2c3ccnnc3ccc21,0.9,-2.7,20.3,5.7,0.1,0.8
COc1ccccc1C(=O)NCCn1cc(SCC(=O)Nc2cc(C)on2)c2ccccc21,2.6,12.6*,10.4,16.2,-7.0,0.9
O=C(O)C1C2C=CC3(O2)C1C(=O)N1c2ccccc2COC13 (stereo unspecified),0.1,-4.5,-4.3,0.2,-1.9,1
O=C(N/N=C/c1ccc(O)c(O)c1O)/C(=C/c1ccc([N+](=O)[O-])cc1)NC(=O)c1ccccc1,-0.9,-7.7,73.6*,-2.2,-9.8,0.3
Cn1c(=O)cc2c3c(c(N4CCCCC4)ccc31)C(=O)c1ccccc1-2,.,.,.,.,34.5*,.
COc1cccc(CNc2ccc(N3CCCCC3)cc2)c1OC,0.3,-0.3,59.9*,-0.6,-6.2,0.4
O=C(Cc1cnn(-c2ccccc2)c1)c1ccc(O)c(O)c1O,-0.4,3.4,68.7*,1.4,-24.6,0.3
O=C(CCC(=O)OCC(=O)c1cccc([N+](=O)[O-])c1)Nc1cccc(Cl)c1Cl,0.0,4.3,7.6,0.7,-13.4,0.9
Cc1ccc(-c2cc(C(=O)O)n(-c3ccc(S(N)(=O)=O)cc3)n2)cc1,0.5,15.8*,-11.0,4.5,-1.2,1.1
CC(C)C(C(=O)O)N1C(=O)/C(=C/C=C/c2ccco2)SC1=S (stereo unspecified),-2.0,11.2*,48.5,-11.7,-81.0,0.5
Nn1c(Cc2ccc(Br)cc2)n[nH]c1=S,-0.9,-0.1,26.6,1.8,0.4,0.7
Cc1ccc(NC(=O)Nc2ccc(Cl)cc2)c(Br)c1,-0.1,-3.6,6.6,-2.5,-9.5,0.9
C(=N\n1cnnc1)/c1ccc(N2CCOCC2)s1,0.2,-1.6,7.8,0.0,42.8*,0.9
O=C(Nc1ccccc1)C1=C(O)CC(c2ccco2)CC1=Nc1ccccc1 (stereo unspecified),0.5,-8.5,10.7,6.3,2.4,0.9
NC(=S)N/N=C/c1cccc(O)c1O,-0.5,1.4,60.3*,4.2,-10.2,0.4
CC(=O)Nc1ccc(Nc2c3c4c(cccc4n(C)c2=O)C(=O)c2ccccc2-3)cc1,10.2,-0.4,19.8,9.5,-25.8,0.8
CCNc1c2c3c(cccc3n(C)c1=O)C(=O)c1ccccc1-2,2.3,-3.2,21.9,4.4,-214.6,0.8
CC(C)(C)C1=C(C#N)C(c2ccc3c(c2)OCO3)C(C#N)=C(N)O1 (stereo unspecified),-0.2,11.4*,17.5,-0.6,3.9,0.8
Cc1c(-n2c(=S)[nH]c3ccccc3c2=O)c(=O)n(-c2ccccc2)n1C,-0.3,-3.1,10.5,0.7,-191.6,0.9
CC1(N(O)/C=C2\C=CC=CC2=O)CCCCC1=O (stereo unspecified),.,.,.,.,-5.3,.
COc1ccc2cc(C(c3nnnn3C3CCCC3)N3CCCCCC3)c3nnnn3c2c1 (stereo unspecified),0.1,11.3*,-1.1,-8.1,-16.2,1
Cc1sc2nc(CN3CCN(c4ccc(O)cc4)CC3)[nH]c(=O)c2c1C,.,.,.,.,4.2,.
O=C(N/N=C/c1c(O)n(-c2ccc(Cl)cn2)c(=O)c2ccccc12)c1ccncc1,-0.4,-5.1,59.0*,3.6,-21.6,0.4
COc1ccc(-c2nc3c([nH]2)c(=O)n(C)c(=O)n3C)c(OC)c1,0.6,-3.6,6.5,2.0,-36.0,0.9
CCCCCCCCCCCCCCCCn1cc[n+](CC(C)=O)c1,-0.2,-1.8,-201.3,-1.1,96.4*,3*
SMILES,ABCB1 block,HMGR II inh,Diaph inh CS,ABCG2 block,p47phox inh,Diaphorase act
C#CCOCCOCCOCCNc1nc(N2CCN(C(=O)[C@H](C)n3cc(CCCN=C(N)N)nn3)CC2)nc(N2CCN(C(=O)[C@H](CCCCN)n3cc(CCCC)nn3)CC2)n1,0.6,10.2*,-31.3,-2.3,14.2,1.3
CC1CCCCC1NC(=O)COC(=O)c1ccccc1NC(=O)c1ccco1 (stereo unspecified),1.1,-9.6,2.9,4.2,-1.1,1
CCN(CC)C(=O)c1cnn(-c2ccccc2)c1NC(=O)c1cccs1,0.1,9.6*,4.9,1.9,8.7,1
C/C(=N\NC1=NCCN1)c1ccc(Cl)cc1,.,.,.,.,0.9,.
COc1ccc(OCC(=O)N/N=C/c2ccc(N(C)C)cc2)cc1,0.0,-3.2,8.1,7.8,-8.9,0.9
Cc1cc(=O)oc2cc(OCCSCCN3CCOCC3)ccc12,-0.2,0.7,14.5,0.5,.,0.9
COC(=O)c1ccccc1NC(=O)CSc1nnc(COc2cccc(OC)c2)n1C,-1.9,-7.8,10.9,0.2,-10.3,0.9
O=C(COC(=O)c1ccco1)Nc1ccc2c(c1)OCO2,-0.1,-2.0,12.1,0.1,-7.6,0.9
Nc1c2c(nc3ccc(Br)cc13)N(Cc1ccccc1)CC2,-0.9,-5.4,30.9,1.6,21.7,0.7
N=c1c(C(=O)NCc2ccccc2)cc2c(=O)n3ccccc3nc2n1Cc1ccco1,1.1,-0.1,67.5*,3.0,8.4,0.3
COc1ccc(C2NC(c3ccc(OC)cc3OC)C(C)C(=O)C2C)c(OC)c1 (stereo unspecified),3.7,5.0,18.5,6.9,-0.1,0.8
Cc1ccc(-c2[nH]c3ccccc3c2C(C[N+](=O)[O-])c2ccco2)cc1 (stereo unspecified),0.2,-2.9,18.9,2.1,-20.3,0.8
COc1ccccc1-n1cnnc1SCC(=O)N1CC(=O)Nc2ccccc21,0.0,9.6*,2.5,1.3,0.3,1
COc1ccc2ccc(=O)oc2c1,0.7,14.6*,7.2,-1.7,-6.7,0.9
CCCSC1=N/C(=C\C=C\c2ccco2)C(=O)S1,-0.5,-2.9,51.4*,-1.2,-8.1,0.5
COc1ccc(OCC(=O)N/N=C/c2ccsc2)cc1,-0.3,1.8,23.5,-9.7,73.8*,0.8
Cc1ccccc1NC1=C(Cl)C(=O)OC1OC(C)C (stereo unspecified),-0.1,-0.9,1.3,-0.2,-4.6,1
Cn1cccc1Cc1nnc(SCC(N)=O)n1CCc1ccccc1,0.7,1.8,8.1,3.5,89.2*,0.9
Cc1ccc(C(=O)N/C(=C\c2ccc(F)cc2)C(=O)NCc2ccncc2)cc1,0.1,-2.7,10.6,5.5,-4.4,0.9
Cc1sc2nc(SCC(=O)NCc3ccco3)n(Cc3ccccc3)c(=O)c2c1C,1.8,-1.9,-1.4,3.2,-10.2,1
C#CCOCCOCCOCCNc1nc(N2CCN(C(=O)[C@H](CCCCN)n3cc([C@@H](N)CO)nn3)CC2)nc(N2CCN(C(=O)[C@H](Cc3cc4ccccc4[nH]3)n3cc([C@@H](N)Cc4ccc(O)cc4)nn3)CC2)n1,0.3,-5.9,-59.5,0.7,38.7*,1.6
COc1ccc2nc(C)cc(SCC(=O)N/N=C/c3c(OC)ccc4ccccc34)c2c1,.,-0.7,-2.3,-3.9,42.2*,1
COC(=O)c1cc(=O)n(-c2ccc(F)cc2)c(=Nc2ccc(F)cc2)s1,0.0,11.2*,13.3,4.3,2.6,0.9
